# Source: PubChem
# HSF1 activator: increases HSF-1 driven luciferase reporter signal; NIH3T3-HGL HSF-1 luciferase reporter, MG132, 8 h; 100% = twice DMSO control signal; activation, % at 9 µM; 300,000 tested, 1.7% active;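 active means mean replicate activation of at least 50% with a set share of replicates each reaching 50%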;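 further: 0% = median of the neutral control wells and 100% = twice that signal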
# CHT inh: human CHT choline transport inhibition | CHT-expressing cells, membrane potential dye, choline response; active compounds read low | B-score at 10 µM | 310,000 tested, 0.86% active;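 active means B-score over 3 SD under the library average, and starting fluorescence ratio not unusually high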;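 further: choline stimulus applied at its EC90 after an EC20 pre-addition; B-score computed on integrated fluorescence ratio after choline addition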
# Target sequence (Q9GZV3 whole entry, looked up): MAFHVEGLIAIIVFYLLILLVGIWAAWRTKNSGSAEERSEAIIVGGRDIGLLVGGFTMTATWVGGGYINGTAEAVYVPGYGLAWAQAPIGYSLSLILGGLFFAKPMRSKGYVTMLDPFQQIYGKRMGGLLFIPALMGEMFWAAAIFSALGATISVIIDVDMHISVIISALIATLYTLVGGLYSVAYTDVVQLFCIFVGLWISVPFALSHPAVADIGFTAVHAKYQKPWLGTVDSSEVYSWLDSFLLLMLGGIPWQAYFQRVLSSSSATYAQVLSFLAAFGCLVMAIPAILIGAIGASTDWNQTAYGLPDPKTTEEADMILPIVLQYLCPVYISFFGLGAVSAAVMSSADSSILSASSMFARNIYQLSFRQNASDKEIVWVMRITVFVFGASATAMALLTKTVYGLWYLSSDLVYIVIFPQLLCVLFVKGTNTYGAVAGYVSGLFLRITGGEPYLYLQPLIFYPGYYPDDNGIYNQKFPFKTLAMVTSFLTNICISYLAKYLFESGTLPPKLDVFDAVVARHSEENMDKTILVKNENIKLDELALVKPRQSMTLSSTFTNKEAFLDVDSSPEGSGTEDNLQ
# PHOSPHO1 inh: inhibitors of human PHOSPHO1 phosphatase; Q8TCT1; recombinant PHOSPHO1, absorbance phosphatase assay; inhibition, % at 13.3 µM; 290,000 tested, 1.1% active; AID 1565; in the data active means inhibition above about 60%
# CHT PAM: human CHT allosteric activation. B-score at 10 µM. 310,000 tested, 0.49% active. CHT-expressing cells, membrane potential dye, choline EC20; active compounds read high; LV-AA mutant CHT in HEK293 cells. Q9GZV3;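 active means initial fluorescence not abnormally high and integrated response B-score, plate-corrected, over 3 SD above library mean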
# HSF1 inhib: HSF1 inhibition; NIH3T3-HGL HSE-luciferase, MG132-induced, luminescence 8 h; active compounds read low; activity change, negative = inhibition, % at 7.5 µM (by protocol); 300,000 tested, 0.77% active; AID 2098;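 active means more than half of replicate wells show activity change below -50%, luminescence cut by over half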;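 further: luciferase reports HSF-1 transcriptional activity via heat shock element; 0% = median of DMSO wells and -100% = zero luminescence signal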
# Lipid droplet: modulators of hepatic lipid droplet formation; inhibition, % at 6.5 µM; AML12 mouse hepatocytes, oleate lipid droplets, BODIPY imaging; 240,000 tested, 0.4% active;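 active means lipid droplet intensity inhibited by at least 50%, with more than 500 cells counted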
#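 Technique: fluorescence imaging, 20x objective, two fields per well / Assay system: AML12 hepatocytes (mouse) / Measure: % inhibition of lipid droplet signal / Doses: 6.5 µM single-point dosing / Incubation: overnight exposure / Reagent: 100 µM oleic acid challenge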
# * = called active by the depositor; i = inactive; · = no result shown. Hits are enriched below; roughly 4.9% of the tested compounds scored in any of these assays.
SMILES,HSF1 activator,CHT inh,PHOSPHO1 inh,CHT PAM,HSF1 inhib,Lipid droplet
N#Cc1ccc(N2C(=O)[C@@H]3C(C(=O)c4cnccn4)=NN[C@@H]3C2=O)cc1,-0.7,i,27.3,i,-9.8,0.6
O=c1/c(=C/c2ccco2)sc2nc(-c3ccccc3Br)nn12,·,i,97.8*,i,·,·
Cc1ccc(C)c(OCc2nnc(N)s2)c1,6.1,i,71.9*,i,1.9,·
CN1CCN(C(=S)Nc2ccc(Cl)c(Cl)c2)CC1,-5.6,i,18.3,i,0.0,1.8
CC(C)CSc1ncc(-c2cccc(C(F)(F)F)c2)cn1,-8.5,i,20.2,i,-3.3,·
COCCNc1nc2nonc2nc1NC(C)c1ccccc1Cl (configuration not stated),12.7,i,60.1*,i,0.2,-6.3
COc1ccc(Br)cc1CNC(=O)CCC(=O)N1CCSc2ccccc21,-6.7,i,-3.5,i,0.2,-1.2
CC(C)c1onc(C(=O)N2CCN(C(c3ccccc3)c3ccccc3)CC2)c1[N+](=O)[O-],-62.0,i,-11.1,i,-56.8*,-2.3
Nc1nnc(CC(=O)N/N=C/c2ccc(-c3ccc(F)cc3)o2)s1,7.5,i,-64.1,i,7.2,-16.2
O=C(NCc1ccco1)c1cc([N+](=O)[O-])ccc1Cl,-4.5,i,-17.4,i,-3.9,6.2
O=C(/C=C/c1ccc(O)cc1)c1ccccc1,83.8*,i,11.6,i,40.2,-2.0
Cc1nn(-c2ccccc2)c(C)c1/C=N/Nc1nc2ccccc2[nH]1,422.6*,i,11.6,i,337.4,-3.1
COc1ccc(Cc2noc(CN(C)Cc3cccc(-n4cccn4)c3)n2)cc1OC,-19.5,i,26.2,i,3.6,-16.4
O=C(C[n+]1cc(-c2ccc(Cl)cc2)n2c1CCC2)N1c2ccccc2Sc2ccccc21,-3.3,i,-8.8,i,-1.0,-13.2
N#Cc1cnc(Nc2ccc(F)cc2)nc1N,72.0*,i,32.1,i,30.7,-0.2
O=C(COC(=O)C1C2CC3OC(=O)C1C3C2)Nc1cccc(Cl)c1 (configuration not stated),-71.7,i,23.0,i,-63.7*,0.5
COc1cc(/C=C/C(=O)OCC(=O)NC(=O)NC(C)C)cc(OC)c1OC,-1.6,i,52.7,i,-8.7,10.1
O=[N+]([O-])c1ccc(S(=O)(=O)c2ccccc2)nc1,-95.8,i,2.5,i,-96.2*,2.4
O=C(OCC(=O)N1CCN(C(=O)c2ccco2)CC1)c1cc(-c2ccc(Cl)c(Cl)c2Cl)nc2ccccc12,12.0,i,19.7,i,-0.3,-13.4
Cc1sc2ncn(CC(=O)NCCCOC(C)C)c(=O)c2c1S(=O)(=O)N1CCN(c2ncccn2)CC1,-3.7,i,2.2,i,-1.6,21.7
O=C(Nc1cccc(Cl)c1)Nc1cc(S(=O)(=O)N2CCCCC2)ccc1Cl,3.1,i,3.4,i,6.0,-18.0
CN=C1SC(CC(=O)Nc2ccccc2F)C(=O)N1/N=C/c1ccc(O)c(OC)c1 (configuration not stated),40.0,i,20.0,i,19.5,-68.0
COc1ccc(S(=O)(=O)N2CCC(C(N)=O)CC2)cc1,6.1,i,·,i,5.8,·
CCN1CCN(c2ccc(S(=O)(=O)N3CCCCC3)cc2NC(=O)c2ccc(OC(F)F)cc2)CC1,10.8,i,·,i,-4.9,·
CC1CN(C(=O)CS(=O)(=O)Cc2ccccc2)CC(C)O1 (configuration not stated),59.9*,i,49.4,i,16.7,-7.6
SMILES,HSF1 activator,CHT inh,PHOSPHO1 inh,CHT PAM,HSF1 inhib,Lipid droplet
CC(OC(=O)CN1C(=O)c2ccccc2C1=O)C(=O)NC1CCCCC1C (configuration not stated),-80.4,i,·,i,-74.9*,·
COC(=O)c1cccc(NC(=O)CN2CCN(Cc3ccccc3)CC2)c1,-70.3,i,-9.8,i,-62.0*,6.0
COc1ccc(N2C(=O)CC(NNc3ncc(Cl)cc3Cl)C2=O)cc1 (configuration not stated),-69.5,i,4.5,i,-59.9*,13.0
O=C(CSc1n[nH]c(-c2ccncc2)n1)NC1CCS(=O)(=O)C1 (configuration not stated),-6.5,i,97.5*,i,-5.5,·
Cc1ccc(Cn2c(SCC(C)C)nc3c2c(=O)[nH]c(=O)n3C)cc1,-12.1,i,90.3*,i,-1.9,·
CCC(C)[C@H](NC(=O)[C@@H]1Cc2ccccc2CN1)C(=O)Nc1ccc2c(c1)OCO2 (some centres not stated),76.7*,i,-6.1,i,68.7,-84.7
COc1ccc(NC(=S)NNC(=O)COc2ccc(Cl)cc2Cl)cc1,19.1,i,1.6,i,1.3,20.3
COc1ccccc1N=Nc1ccc(O)c2ncccc12,-79.4,i,-12.2,i,-78.2*,2.9
CCc1cc(=O)oc2c(C)c(OC(C)C(=O)NCCCN3CCOCC3)ccc12 (configuration not stated),5.2,i,45.3,i,-6.1,-2.6
CCOc1ccccc1NC(=O)Cn1c(-c2ccc(Cl)cc2)noc1=O,-73.8,i,14.9,i,-65.1*,-6.7
Cc1ccc(S(=O)(=O)c2ccc([N+](=O)[O-])cn2)cc1,-87.6,i,20.3,i,-84.3*,28.2
CNS(=O)(=O)c1cccc(C(=O)OCC(=O)C23CC4CC(CC(C4)C2)C3)c1,3.6,i,0.3,i,-1.6,4.6
CCOC(=O)CN(C#N)c1nc(C)cc(C)n1,-8.4,i,17.4,i,-11.3,-19.4
Cc1cc(NC(=O)CCC(=O)N(Cc2ccco2)C2(C(=O)NC3CCCC3)CCC(C)CC2)no1 (configuration not stated),15.4,i,-15.1,i,0.9,-60.1
COc1ccc(C(=O)NCC(c2ccco2)N2CCc3ccccc32)cc1 (configuration not stated),-3.1,i,·,i,-5.3,·
CCOC(=O)c1oc2nc3c(cc2c1N)CCCC3,20.0,i,-5.9,i,-3.8,1.6
Cc1ccc(COC(=O)c2cc([N+](=O)[O-])ccc2N2CCOCC2)cc1,-22.9,i,33.5,6.42*,-22.1,-145.6
Oc1ccccc1CNc1cccc2cccnc12,43.0,i,22.6,i,15.5,3.9
CN(C)C(=S)SCC(=O)Nc1cccc(C(F)(F)F)c1,25.0,i,67.3*,i,3.0,-5.9
COc1cccc(/C=C/C(=O)c2ccc[nH]2)c1,86.2*,i,13.8,i,50.4,0.3
CC1(C)Cc2c(sc3nc(-c4cccs4)n(N)c(=O)c23)CO1,17.2,i,-7.5,i,11.2,·
O=C(CCl)c1ccc2c(c1)CCN2C(=O)C1CCCCC1,70.6*,i,-10.1,i,52.2,5.1
